These results are taken from ChEMBL document CHEMBL1147494, “Differentiation of in vitro transcriptional repression and activation profiles of selective glucocorticoid modulators” (Bioorg Med Chem Lett, 2004).

Test [1] deals with Cell line. The experiment in a line: Efficacy for transcriptional repression of IL-6 in Human cell native protein assay expressed as percentage of the maximal response of Dexamethasone. The class given is functional.
For test [2], the system named is Cell line. The experiment in a line: Effective concentration of compound for transcriptional activation of osteocalcin in Human cell native protein assay. The class given is functional, cell-based.
Test [3] concerns Cell line. Nature of the test: Efficacy for transcriptional activation of TAT in Human cell native protein assay expressed as percentage of the maximal response of Dexamethasone. Type of test: functional.
For test [4], the system named is Cell line. Nature of the test: Effective concentration of compound for transcriptional repression of PGE-2 in Human cell native protein assay.
In test [5] the target is T1, Progesterone receptor (Homo sapiens, UniProt P06401).
T1 sequence (P06401 whole entry): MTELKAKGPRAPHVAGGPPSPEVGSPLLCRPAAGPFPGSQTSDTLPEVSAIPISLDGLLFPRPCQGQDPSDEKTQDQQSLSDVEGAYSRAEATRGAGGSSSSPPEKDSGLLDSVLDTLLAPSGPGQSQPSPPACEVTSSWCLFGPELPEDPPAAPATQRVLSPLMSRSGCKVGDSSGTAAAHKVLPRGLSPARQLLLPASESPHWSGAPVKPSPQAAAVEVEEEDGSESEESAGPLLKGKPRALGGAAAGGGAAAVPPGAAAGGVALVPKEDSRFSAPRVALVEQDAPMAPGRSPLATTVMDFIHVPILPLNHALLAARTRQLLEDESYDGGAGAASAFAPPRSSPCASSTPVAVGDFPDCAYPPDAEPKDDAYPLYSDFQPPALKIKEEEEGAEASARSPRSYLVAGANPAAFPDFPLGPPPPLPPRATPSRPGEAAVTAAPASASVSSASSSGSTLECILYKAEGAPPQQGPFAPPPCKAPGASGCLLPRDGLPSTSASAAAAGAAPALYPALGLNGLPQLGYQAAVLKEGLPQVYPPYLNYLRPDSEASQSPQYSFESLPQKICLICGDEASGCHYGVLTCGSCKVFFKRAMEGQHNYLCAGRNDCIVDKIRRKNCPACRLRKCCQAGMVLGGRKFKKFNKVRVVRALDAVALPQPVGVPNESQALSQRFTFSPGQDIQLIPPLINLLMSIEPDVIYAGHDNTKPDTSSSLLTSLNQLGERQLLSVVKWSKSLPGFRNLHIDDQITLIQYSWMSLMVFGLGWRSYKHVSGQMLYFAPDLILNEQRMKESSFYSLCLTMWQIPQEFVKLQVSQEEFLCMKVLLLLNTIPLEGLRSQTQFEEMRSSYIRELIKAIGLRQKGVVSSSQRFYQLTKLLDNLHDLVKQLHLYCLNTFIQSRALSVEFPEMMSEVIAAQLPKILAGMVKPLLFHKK
The experiment in a line: Inhibition of transcriptional activation in cells expressing progesterone receptor isoform B. The class given is functional.

Test [6] concerns Cell line. Nature of the test: Effective concentration of compound for transcriptional repression of collagenase in Human cell native protein assay.
For test [7], the system named is Cell line. Nature of the test: Efficacy for transcriptional repression of osteocalcin in Human cell native protein assay expressed as percentage of the maximal response of Dexamethasone.
Test [8] deals with T2, Progesterone receptor (Homo sapiens) (UniProt P06401).
T2 sequence (whole entry): T1 sequence (P06401 whole entry)
Nature of the test: In vitro binding affinity against progesterone receptor. An outline of the steps: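 Competition binding assay against progesterone receptor. Replicates vary by value: single experiments in triplicate; two experiments with triplicate determinations (with standard deviation); or at least three separate experiments in triplicate (mean ± SEM).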

The test system of test [9] is Cell line. Nature of the test: Effective concentration for transcriptional activation of aromatase in Human cell native protein assay. Type of test: functional, cell-based.
Test [10] has as its system Cell line. Nature of the test: Effective concentration of compound for transcriptional repression of IL-6 in Human cell native protein assay.
The test system of test [11] is Cell line. Nature of the test: Efficacy for transcriptional activation of collagenase in Human cell native protein assay expressed as percentage of the maximal response of Dexamethasone. The class given is functional.
For test [12], the system named is Cell line. Nature of the test: Efficacy for transcriptional activation of aromatase in Human cell native protein assay expressed as percentage of the maximal response of Dexamethasone. The class given is functional.
Test [13] deals with Cell line. Nature of the test: Efficacy for transcriptional […] of PGE-2 in Human cell native protein assay expressed as percentage of the maximal response of Dexamethasone. Type of test: functional.
For test [14], the system named is Cell line. Nature of the test: Effective concentration of compound for transcriptional activation of TAT in Human cell native protein assay. Type of test: functional, cell-based.
The target of test [15] is T2, Progesterone receptor (Homo sapiens). The experiment in a line: Transcriptional activation in cells expressing progesterone receptor isoform B compared to progesterone. Type of test: functional.
The target of test [16] is T3, Glucocorticoid receptor (Homo sapiens, UniProt P04150).
T3 sequence (P04150 whole entry): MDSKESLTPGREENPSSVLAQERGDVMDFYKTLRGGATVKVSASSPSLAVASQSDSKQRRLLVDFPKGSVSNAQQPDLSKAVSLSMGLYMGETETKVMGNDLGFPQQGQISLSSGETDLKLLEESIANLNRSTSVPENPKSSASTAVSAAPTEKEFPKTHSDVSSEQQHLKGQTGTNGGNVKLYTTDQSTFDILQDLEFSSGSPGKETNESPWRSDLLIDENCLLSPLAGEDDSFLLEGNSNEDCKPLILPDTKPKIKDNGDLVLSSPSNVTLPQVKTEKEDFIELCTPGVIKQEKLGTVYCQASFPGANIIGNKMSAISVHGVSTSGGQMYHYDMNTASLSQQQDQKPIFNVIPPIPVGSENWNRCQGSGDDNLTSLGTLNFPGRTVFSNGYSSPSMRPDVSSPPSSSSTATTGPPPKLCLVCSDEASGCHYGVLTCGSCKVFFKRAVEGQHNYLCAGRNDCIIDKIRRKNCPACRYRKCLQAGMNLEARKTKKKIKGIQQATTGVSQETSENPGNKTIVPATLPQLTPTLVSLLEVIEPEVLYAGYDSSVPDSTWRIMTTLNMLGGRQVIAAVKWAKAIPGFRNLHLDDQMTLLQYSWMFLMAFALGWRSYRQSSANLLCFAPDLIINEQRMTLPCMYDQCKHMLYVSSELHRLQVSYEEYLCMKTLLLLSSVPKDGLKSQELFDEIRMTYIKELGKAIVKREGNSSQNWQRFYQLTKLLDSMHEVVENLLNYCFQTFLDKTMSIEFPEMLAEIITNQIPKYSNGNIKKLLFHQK
Nature of the test: Inhibition of transcriptional activation in CV-1 cells expressing glucocorticoid receptor. Type of test: functional, cell-based.

The target in test [17] is T3, Glucocorticoid receptor. Nature of the test: Inhibition of transcriptional repression in CV-1 cells expressing glucocorticoid receptor. The class given is functional, cell-based.

pEC50, pIC50: −log10 of the molar value. A value given as a limit tells only on which side of the number the result lay.

One may read the pEC50 as the negative decadic logarithm of the EC50, by convention in mol/L. A word on the pIC50: it is the IC50 on a negative log10 scale, so that one unit is a factor of ten. Read a high pIC50 as a small IC50.

As to `COc1cccc2c1-c1ccc3c(c1[C@H]([C@@H]1C=C(C)CCC1)O2)C(C)=CC(C)(C)N3`, the Efficacy is given as 90% in [1]; 67% in test [3]; 71% in [7]; 97% in test [11]; 43% in [12]; 95% in test [13]. Moreover, in test [15], the Efficacy worked out at 70%. Further, the pEC50 in test [2] is 7.27; in test [4], 8.27; in [6] it was 8.47; in [9], 7.23; in test [10] it was 7.35; in test [14] it was 6.54. For the same compound, the pIC50 is 7.85 in [5], under 5.30 in test [16] and 8.24 in test [17]. Further, the Activity in test [8] worked out at 430 nM.
In [5], `COc1c(O)ccc2c1-c1ccc3c(c1[C@H]([C@H]1C=C(C)CCC1)O2)C(C)=CC(C)(C)N3` showed a pIC50 of 6.68. In addition, the Activity in test [8] was determined as 52 nM. The compound further yielded an Efficacy in test [15] of 190%.
As to `C[C@]12C=CC(=O)C=C1CC[C@@H]1[C@@H]2[C@@H](O)C[C@@]2(C)[C@H]1CC[C@]2(O)C(=O)CO` [PREDNISOLONE], the Efficacy turned out to be 98% in [1]; 95% in [3]; 94% in test [7]; 98% in test [11]; 96% in [12]; 100% in [13]. Also, the pEC50 in test [2] is 7.49; in test [4], 8.70; in [6] it was 9.40; in test [9], 7.35; in [10], 8.44; in test [14], 7.32. Moreover, the Activity in test [8] was over 5000 nM.
